The source made the active and inactive calls. The rule behind the calls is not given here.

Series [1] can be described thus: Oral bioavailability in rat at 2.8 umol/kg. As to conditions: in vivo. Format: ADME, organism-based.
Series [2] can be described thus: Clearance in rat at 2 umol/kg, iv. Format: ADME. As to conditions: in vivo.
The nature of series [3]: Oral bioavailability in Beagle dog at 4.2 umol/kg. Format: ADME, organism-based, Canis lupus familiaris. The note with it: in vivo.
A short description of series [4]: Volume of distribution at steady state in rat at 2 umol/kg, iv. The class given is ADME. The note with it: in vivo, read-out: Vdss.
For series [5], the system named is Cytochrome P450. Put plainly: Drug metabolism in human hepatocytes assessed as CYP450-mediated phase-2 glucuronidation/ketone reduction at 4 uM measured after 120 mins by LC-MS/MS analysis. Format: ADME, cell-based, Hepatocyte. The note with it: 2 h.
A short description of series [6]: Half life in rat at 2 umol/kg, iv. The note with it: in vivo. Format: ADME.
A short description of series [7]: Cardiotoxicity in conscious telemetered Beagle dog assessed as effect on left ventricular parameters at 0.5 to 30 mg/kg administered as single iv infusion for 2 hrs measured up to 48 hrs post dose by telemetry. As to conditions: in vivo. Format: toxicity, organism-based, Canis lupus familiaris. Put shortly:
(§1)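 Conscious beagle dogs were given the compound by intravenous infusion. Infusion was set to reach a target plasma concentration 100-fold above the predicted free human Cmax at the therapeutic dose, and cardiovascular parameters were recorded.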

Series [8] can be described thus: Cardiotoxicity in conscious telemetered Beagle dog assessed as effect on heart rate at 0.5 to 30 mg/kg administered as single iv infusion for 2 hrs measured up to 48 hrs post dose by telemetry. The class given is toxicity, organism-based, Canis lupus familiaris. The note with it: in vivo. The method in brief: as §1
Series [9] is described as follows: Cardiotoxicity in conscious telemetered Beagle dog assessed as effect on arterial blood pressure at 0.5 to 30 mg/kg administered as single iv infusion for 2 hrs measured up to 48 hrs post dose by telemetry. Format: toxicity, organism-based, Canis lupus familiaris. The note with it: in vivo. Put shortly:
as §1

A short description of series [10]: Cardiotoxicity in dog assessed as effect on histopathological changes measured up to 28 days during compound dosing. The class given is toxicity, Canis lupus familiaris. The note with it: in vivo, 672 h.
The target in another series is Bile salt export pump (Homo sapiens, UniProt O95342). Put plainly: Inhibition of recombinant human BSEP expressed in baculovirus infected Sf21 insect cell vesicles assessed as reduction in NBD-taurocholate uptake by fluorescence assay. Format: ADME.
A short description of series [11]: Oral bioavailability in rat at 2.5 umol/kg. The class given is ADME, organism-based. As to conditions: in vivo.
In series [12] the test system is Cytochrome P450. The experiment in a line: Drug metabolism in human hepatocytes assessed as CYP450-mediated phase-2 glucuronidation/oxidation at 4 uM measured after 120 mins by LC-MS/MS analysis. The class given is ADME, cell-based, Hepatocyte. The note with it: 2 h.
The nature of series [13]: Cardiotoxicity in conscious telemetered Beagle dog assessed as effect on body temperature at 0.5 to 30 mg/kg administered as single iv infusion for 2 hrs measured up to 48 hrs post dose by telemetry. The class given is toxicity, organism-based, Canis lupus familiaris. As to conditions: in vivo. Put shortly:
as §1

Series [14] is described as follows: Cardiotoxicity in dog assessed as effect on cardiac function measured up to 28 days during compound dosing. The class given is toxicity, Canis lupus familiaris. The note with it: in vivo, 672 h.
Series [15] can be described thus: Cardiotoxicity in rat assessed as effect on histopathological changes measured up to 28 days during compound dosing. The class given is toxicity. As to conditions: in vivo, 672 h.
Series [16] can be described thus: Cardiotoxicity in rat assessed as effect on cardiac function measured up to 28 days during compound dosing. Format: toxicity. As to conditions: in vivo, 672 h.
The nature of series [17]: Cardiotoxicity in conscious telemetered Beagle dog assessed as effect on lead 2 electrocardiogram at 0.5 to 30 mg/kg administered as single iv infusion for 2 hrs measured up to 48 hrs post dose by telemetry. Format: toxicity, organism-based, Canis lupus familiaris. As to conditions: in vivo. The method in brief: as §1
Series [18] can be described thus: Half life in human at 60 to 1200 mg, po administered as single dose. Format: ADME, organism-based. As to conditions: in vivo.
Series [19] can be described thus: Cardiotoxicity in conscious telemetered Beagle dog. The class given is toxicity, Canis lupus familiaris.
Series [20] has as its target Prostaglandin G/H synthase 1 (Homo sapiens) (UniProt P23219). Put plainly: Activity at COX1 in human whole blood assessed as effect on […] production by EIA. The class given is tissue-based.
The next series relates to THP-1. Put plainly: Cytotoxicity against human THP1 cells assessed as reduction in cell viability measured after 48 hrs by resazurin assay. Format: cell-based. The note with it: THP-1, 48 h.
For series [21], the species on record is Homo sapiens. The experiment in a line: Selectivity ratio of compound effect on activity at COX1 in human whole blood to IC50 for FLAP in human whole blood.
For series [22], the target named is T1, Arachidonate 5-lipoxygenase-activating protein (Homo sapiens) (UniProt P20292).
T1 sequence (whole entry): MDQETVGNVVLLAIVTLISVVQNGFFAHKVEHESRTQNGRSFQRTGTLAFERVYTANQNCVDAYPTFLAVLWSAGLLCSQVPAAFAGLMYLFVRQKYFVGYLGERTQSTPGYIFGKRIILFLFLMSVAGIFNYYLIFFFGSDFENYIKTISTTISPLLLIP
The experiment in a line: Inhibition of FLAP in human whole blood assessed as reduction in calcium ionophore-stimulated LTB4 production preincubated for 4 hrs followed by calcium ionophore stimulation and measured after 20 mins by EIA. The class given is tissue-based. The method in brief: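 Fresh human whole blood was incubated with compound for 4 h, then stimulated with calcium ionophore, and LTB4 production was measured as the 5-LO pathway read-out. IC50 was also converted to a free value: IC50 × (Fu/100), where Fu = 100 − human plasma protein binding (%).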

The species named for series [23] is Homo sapiens. The experiment in a line: Selectivity ratio of compound effect on activity at COX2 in human whole blood to IC50 for FLAP in human whole blood.
Series [24] relates to Cytochrome P450. Put plainly: Drug metabolism in human hepatocytes assessed as CYP450-mediated oxidation at 4 uM measured after 120 mins by LC-MS/MS analysis. The class given is ADME, cell-based, Hepatocyte. As to conditions: 2 h.
A short description of series [25]: Half life in Beagle dog at 1 umol/kg, iv. The class given is ADME, Canis lupus familiaris. The note with it: in vivo.
A short description of series [26]: Volume of distribution at steady state in Beagle dog at 1 umol/kg, iv. The note with it: in vivo, read-out: Vdss. Format: ADME, Canis lupus familiaris.
Series [27] has as its target T2, Arachidonate 5-lipoxygenase-activating protein (Homo sapiens, UniProt P20292).
T2 sequence (P20292 whole entry): T1 sequence (whole entry)
Put plainly: Inhibition of [3H]MK0591 binding to human FLAP expressed in […] cell membranes measured after 60 to 80 mins by microbeta scintillation counting method.

A short description of series [28]: Clearance in Beagle dog at 1 umol/kg, iv. The note with it: in vivo. Format: ADME, Canis lupus familiaris.
Series [29] has as its target T3, Prostaglandin G/H synthase 2 (Homo sapiens) (UniProt P35354).
T3 sequence (whole entry): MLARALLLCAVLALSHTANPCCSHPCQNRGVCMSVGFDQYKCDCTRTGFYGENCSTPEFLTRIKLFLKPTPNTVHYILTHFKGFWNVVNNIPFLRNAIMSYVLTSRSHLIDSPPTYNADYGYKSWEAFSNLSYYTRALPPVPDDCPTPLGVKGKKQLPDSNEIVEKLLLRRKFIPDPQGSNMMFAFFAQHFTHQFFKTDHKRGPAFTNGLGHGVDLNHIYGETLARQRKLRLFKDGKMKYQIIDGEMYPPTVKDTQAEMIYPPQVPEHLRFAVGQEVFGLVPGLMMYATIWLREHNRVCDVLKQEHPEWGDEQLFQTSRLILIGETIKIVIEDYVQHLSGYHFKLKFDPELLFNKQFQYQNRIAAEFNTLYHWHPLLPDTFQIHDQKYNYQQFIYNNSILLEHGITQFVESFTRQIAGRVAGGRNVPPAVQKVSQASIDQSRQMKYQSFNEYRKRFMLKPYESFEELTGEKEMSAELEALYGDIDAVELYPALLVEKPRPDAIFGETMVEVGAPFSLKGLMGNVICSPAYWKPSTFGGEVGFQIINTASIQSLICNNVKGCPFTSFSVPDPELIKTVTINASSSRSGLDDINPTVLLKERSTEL
The experiment in a line: Activity at COX2 in human whole blood assessed as effect on LPS-induced PGE2 production preincubated for 15 mins followed by LPS-stimulation and measured after overnight incubation by EIA. Format: tissue-based.

Series [30] in a line: Oral bioavailability in rat at 2 umol/kg. The class given is ADME, organism-based. The note with it: in vivo.
Another series has as its system HepG2. The experiment in a line: Cytotoxicity against human HepG2 cells assessed as reduction in ATP depletion in presence of glucose/galactose. The class given is cell-based.

Sequence of Prostaglandin G/H synthase 1 (Homo sapiens) (P23219 whole entry): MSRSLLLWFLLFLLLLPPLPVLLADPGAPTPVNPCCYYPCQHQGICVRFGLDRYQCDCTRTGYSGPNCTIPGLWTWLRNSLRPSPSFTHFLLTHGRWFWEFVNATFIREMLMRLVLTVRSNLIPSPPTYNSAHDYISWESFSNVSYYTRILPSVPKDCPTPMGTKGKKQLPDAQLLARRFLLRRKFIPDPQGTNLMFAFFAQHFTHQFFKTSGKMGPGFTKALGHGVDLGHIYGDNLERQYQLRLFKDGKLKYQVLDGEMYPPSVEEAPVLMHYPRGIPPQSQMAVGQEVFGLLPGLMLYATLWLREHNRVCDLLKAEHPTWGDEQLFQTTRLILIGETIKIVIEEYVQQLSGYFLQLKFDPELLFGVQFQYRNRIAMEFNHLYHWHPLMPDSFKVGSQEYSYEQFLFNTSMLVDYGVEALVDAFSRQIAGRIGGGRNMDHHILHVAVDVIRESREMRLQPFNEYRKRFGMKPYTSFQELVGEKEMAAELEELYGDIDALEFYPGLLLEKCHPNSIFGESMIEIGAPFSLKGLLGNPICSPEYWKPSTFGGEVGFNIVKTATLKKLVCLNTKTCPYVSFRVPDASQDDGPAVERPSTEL
Sequence of Bile salt export pump (O95342 whole entry): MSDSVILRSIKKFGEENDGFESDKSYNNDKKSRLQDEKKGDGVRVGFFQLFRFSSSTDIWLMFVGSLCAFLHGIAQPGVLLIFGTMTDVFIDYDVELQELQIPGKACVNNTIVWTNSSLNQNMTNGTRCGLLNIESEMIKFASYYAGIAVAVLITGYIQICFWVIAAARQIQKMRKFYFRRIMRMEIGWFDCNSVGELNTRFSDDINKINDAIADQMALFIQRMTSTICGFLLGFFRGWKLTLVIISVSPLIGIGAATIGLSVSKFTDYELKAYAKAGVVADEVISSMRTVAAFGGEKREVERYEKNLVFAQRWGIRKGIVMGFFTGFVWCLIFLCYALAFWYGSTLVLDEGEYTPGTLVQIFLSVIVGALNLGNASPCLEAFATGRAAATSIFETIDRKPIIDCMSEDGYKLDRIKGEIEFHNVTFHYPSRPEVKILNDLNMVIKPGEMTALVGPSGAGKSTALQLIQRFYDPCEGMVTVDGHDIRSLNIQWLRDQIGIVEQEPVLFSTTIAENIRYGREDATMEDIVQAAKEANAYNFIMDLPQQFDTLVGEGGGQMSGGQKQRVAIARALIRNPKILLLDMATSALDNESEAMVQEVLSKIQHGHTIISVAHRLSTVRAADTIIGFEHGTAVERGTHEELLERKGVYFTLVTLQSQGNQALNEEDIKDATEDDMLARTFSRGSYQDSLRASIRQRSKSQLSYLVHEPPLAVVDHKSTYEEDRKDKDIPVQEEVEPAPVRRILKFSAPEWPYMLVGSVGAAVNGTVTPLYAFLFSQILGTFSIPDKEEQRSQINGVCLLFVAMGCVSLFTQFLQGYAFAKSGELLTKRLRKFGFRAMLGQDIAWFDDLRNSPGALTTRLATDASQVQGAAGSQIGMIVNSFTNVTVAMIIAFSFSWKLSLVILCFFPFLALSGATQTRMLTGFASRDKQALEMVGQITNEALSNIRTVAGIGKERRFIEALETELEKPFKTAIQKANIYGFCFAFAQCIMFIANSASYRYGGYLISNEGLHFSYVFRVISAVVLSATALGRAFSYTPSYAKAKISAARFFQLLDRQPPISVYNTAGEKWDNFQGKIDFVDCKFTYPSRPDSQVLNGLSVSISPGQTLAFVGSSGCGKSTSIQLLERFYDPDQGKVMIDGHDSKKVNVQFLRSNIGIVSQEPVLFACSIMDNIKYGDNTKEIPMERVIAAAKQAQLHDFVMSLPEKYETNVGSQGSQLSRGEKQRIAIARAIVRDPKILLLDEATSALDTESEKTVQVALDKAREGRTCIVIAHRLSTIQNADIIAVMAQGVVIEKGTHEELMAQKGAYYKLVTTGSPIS

Regarding `Cc1cc(-c2ccc(C(=O)[C@@H]3CCCC[C@H]3C(=O)Nc3cnn(C)c3S(N)(=O)=O)cc2)[nH]n1`, the values for the bioavailability in series [1] and in [3] were 14% and 65%, respectively. This molecule returned a clearance in series [2] of 10 mL/min/kg. The Vd in [4] turned out to be 1.3 L/kg. The Drug metabolism result in the series with Cytochrome P450 [5] is “Metabolite_Detected”. In series [6], this molecule showed a half-life of 2.9 h.

As for `Cc1cc(-c2ccc(C(=O)[C@@H]3CCCC[C@H]3C(=O)Nc3cnn4c3C(=O)NCC4)cc2)[nH]n1`, the Activity result in series [7], in series [8], in series [9], in [10], in series [13] and in series [14] was “Non-Toxic” in each case. In addition, the Activity result in series [15], in [16], in [17] and in series [19] was “Non-Toxic” in each case. Moreover, the IC50 on Bile salt export pump lay in the range of 74 to 340 µM. In series [11], this molecule gave a bioavailability of 14%. The Drug metabolism result in the series on Cytochrome P450 [12] is reported as “Metabolite_Detected”. This molecule also showed a half-life in series [18] of 12 h.

Regarding `Cc1cc(-c2ccc(C(=O)[C@@H]3CCCC[C@H]3C(=O)Nc3cnn(C)c3C(=O)NOC(C)(C)C)cc2)[nH]n1`, the outcome in [20] and in [29] was inactive. For the same molecule, the IC50 is greater than 250 µM in the series on THP-1, 0.0058 µM in series [27] and greater than 250 µM with HepG2. The Selectivity ratio in the series filed under Homo sapiens [21] and in the series filed under Homo sapiens [23] was greater than 100 in each case. In series [22], the fIC50 was 1.6 nM. Besides, the Drug metabolism result in the series with Cytochrome P450 [24] was “Metabolite_Detected”. The molecule also showed a half-life in series [25] of 7 h. Further, the Vd in [26] is 0.4 L/kg. Further, the clearance in series [28] was 2 mL/min/kg. Further, in [30], the bioavailability came out at 12%.
